The whole screen tested about 2,400 compounds, of which about 2,000 (83%) were called active.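 How the source made its calls: active means activation above a cutoff set at the run's mean compound activation plus 3 SD (cut at about 39% in these data); inactive means the rest.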 So high a share suggests a set chosen from earlier hits. The list is a sample of the results.
Target: Trace amine-associated receptor 1 (Homo sapiens) (UniProt Q96RJ0)
Experiment: activators of TAAR1 calcium signal, triplicate retest – Fluo-8 calcium fluorescence, CHO RD-HGA16 cells, confirmation (AID 651783);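 further: promiscuous G-alpha-16 overexpression reroutes TAAR1 signalling from cAMP to calcium; peak fluorescence divided by basal pre-compound fluorescence per well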
Conditions: CHO RD-HGA16 TAAR1, Fluo-8 calcium fluorescence; at 3 µM; stronger effect = higher value; scaled: DMSO 0%, maximal phenethylamine 100%
How it was run: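 material = RD-HGA16 CHO cells co-expressing hTAAR1 and promiscuous Gα16 | dosing = 3 µM single dose | incubation = Fluo-8 dye loading 75 min 37 °C, then 30 min room temperature | measured by = kinetic Fluo-8 calcium fluorescence over 140 s after basal | read-out = % activation from max-to-basal fluorescence ratio, DMSO-to-PEA scaled | repeats = triplicate wells per compound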

Sequence of Trace amine-associated receptor 1 (Homo sapiens) (Q96RJ0 whole entry, looked up): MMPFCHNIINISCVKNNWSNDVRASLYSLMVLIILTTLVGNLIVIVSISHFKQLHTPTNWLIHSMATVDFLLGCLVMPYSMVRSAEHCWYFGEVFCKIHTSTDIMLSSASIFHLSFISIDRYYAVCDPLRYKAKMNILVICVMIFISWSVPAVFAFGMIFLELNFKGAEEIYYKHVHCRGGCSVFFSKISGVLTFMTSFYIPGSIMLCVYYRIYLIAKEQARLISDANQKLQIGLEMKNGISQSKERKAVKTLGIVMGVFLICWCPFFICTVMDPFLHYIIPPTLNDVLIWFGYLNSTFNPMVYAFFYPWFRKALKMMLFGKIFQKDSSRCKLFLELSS

| Compound | activation |
| --- | --- |
| N#Cc1ccc(OCCCN2CCC(C(O)(c3ccccc3)c3ccccc3)CC2)c(F)c1 | 36.6% (inactive) |
| CCCOc1ccc(-c2c(C(=O)N/N=C/c3ccco3)nnn2-c2nonc2N)cc1 | 73.1% (active) |
| Cc1ccc(S(=O)(=O)N(CC(=O)N2CCc3ccccc3C2)c2cccc(Cl)c2)cc1 | 56.1% (active) |
| Cc1cc(=O)oc2c(C)c(OCC(=O)NCCN3CCOCC3)ccc12 | 2.28% (inactive) |
| O=C(CCCN=C1NS(=O)(=O)c2ccccc21)OCC(=O)c1ccc(F)c(F)c1 | 83.8% (active) |
| O=[N+]([O-])c1cc(S(=O)(=O)NCCc2ccccn2)ccc1Cl | 76.4% (active) |
| CCC(C(=O)Nc1ccc(C(C)C)cc1)c1ccccc1 (centres undefined) | 114% (active) |
| CN(C)c1ccc(/C=C2\NC(=S)N(Cc3ccccc3)C2=O)cc1 | 51.1% (active) |
| COC(=O)c1[nH]c2cccc(C)c2c1NC(=O)CN1CCCc2ccccc21 | 68.9% (active) |
| CCCCc1c(-c2ccc(Cl)cc2)ncn1CCc1ccccc1OC | 81% (active) |
| Nc1nnn(CC(=O)N/N=C/c2ccccc2)n1 | 61.6% (active) |
| COc1cccc(-c2cnc(OC(C)(C)C)nc2OC(C)(C)C)c1 | 38.6% (active) |
| C#CCOc1ccc(/C=C2/C(=O)NN(c3ccccc3)C2=O)cc1OC | 88% (active) |
| O=C1CCCN2N=C(SCC(=O)Nc3ccc(Br)cc3)SC2=N1 | 55.6% (active) |
| Cc1ccn2c(=O)c(C(=O)NCCC3=CCCCC3)c(O)nc2c1 | 106% (active) |
| COc1ccc2c(c1)OC(O)(C(F)(F)C(F)F)CC2=O (centres undefined) | 38.7% (active) |
| COc1ccc2cc(-c3[nH]ncc3CNCCn3nc(C)cc3C)ccc2c1 | 57.6% (active) |
| S=C(Nc1ccc(Br)cc1)NC1CCN(Cc2ccccc2)CC1 | 62.4% (active) |
| CC(Oc1ccc(Cl)cc1)C(=O)OCC(=O)Nc1ncc(Cl)cc1Cl (centres undefined) | 30.3% (inactive) |
| O=C(Nc1ccccc1)Nc1nnc(COc2ccccc2F)s1 | 71.7% (active) |
| O=C(Nc1ccncc1)Nc1ccc(F)cc1 | 83.6% (active) |
| Cc1ccc(NC(=O)CCN2CCc3ccccc3C2)cc1 | 88.5% (active) |
| CCCC1CCC(=NNC(=S)NCCc2ccccc2)CC1 (centres undefined) | 73.7% (active) |

| Compound | activation |
| --- | --- |
| O=C(NCCc1ccccc1)/C(=C\c1ccc([N+](=O)[O-])cc1)NC(=O)c1ccccc1 | 34.4% (inactive) |
| Cc1ccc(Sc2cc(N3CCOCC3)nc(-c3ccccc3)n2)cc1 | 19.1% (inactive) |
| CCC(c1nnnn1Cc1ccco1)N(CCc1ccccc1)Cc1cc2cccc(C)c2[nH]c1=O (centres undefined) | 50.2% (active) |
| CC(Oc1ccc2ccccc2c1)C(=O)NNC(=S)NC(=O)c1ccco1 (centres undefined) | 76% (active) |
| c1ccc(Nc2nc(N3CCOCC3)c3ccccc3n2)cc1 | 93.8% (active) |
| CN(C)CCCN(C(=O)c1ccc(S(=O)(=O)N2CCCc3ccccc32)cc1)c1nc2ccc(F)cc2s1 | 62.2% (active) |
| O=c1cnnc(Nc2ccccc2)[nH]1 | 80.2% (active) |
| O=C1CCCC(O)=C1C=NCCc1ccccc1 | 74.5% (active) |
| Oc1ccc2ccc3cccc[n+]3c2c1 | 60.5% (active) |
| COc1ccc(CC(N)c2csc(NC(=O)Cc3ccccc3)n2)cc1 (centres undefined) | 57.8% (active) |
| O=C(c1noc2c1CCCC2)N1CCc2ccccc2C1 | 68% (active) |
| CC(C)(C)CC(=O)Nc1nc(C(N)Cc2ccc(C(F)(F)F)cc2)cs1 (centres undefined) | 99% (active) |
| COc1ccc(C(=O)CN2C(=O)NC(C)(c3ccc(C)cc3)C2=O)cc1OC (centres undefined) | 46.6% (active) |
| CCCn1c(O)c(CN2CCCC(C)C2)c(C)c(C#N)c1=O (centres undefined) | 85% (active) |
| CN(C(=O)CN(CCO)CC(=O)N(C)C(C)(C)Cc1ccccc1)C(C)(C)Cc1ccccc1 | 101% (active) |
| Nc1cc(OC(=O)c2ccccc2Br)nn1S(=O)(=O)c1ccccc1 | 59.1% (active) |
| Cc1ccccc1NC(=S)NC(=O)Cc1ccc(Cl)cc1 | 85.2% (active) |
| Nc1cccc2c1C(=O)N(Cc1nnc(-c3ccccc3Br)o1)C2=O | 100% (active) |
| COc1ccc(OC)c(NC(=S)N2CCc3ccccc3C2)c1 | 87.5% (active) |
| Cc1ccc(O)c(NC(=S)NC(=O)COc2ccc(Br)cc2)c1 | 129% (active) |
| COc1ccc(C(N)c2csc(NC(=O)Nc3cccc(C(F)(F)F)c3)n2)cc1 (centres undefined) | 45.9% (active) |
| Cc1onc(-c2ccccc2)c1C(=O)NNC(=S)NC(=O)c1ccc(F)cc1 | 127% (active) |
| COc1cc(OC)c(-n2cc(-c3ccc(Cl)cc3)[nH]c2=O)cc1Cl | 117% (active) |

| Compound | activation |
| --- | --- |
| COc1cccc(N(CC(=O)N2CCc3ccccc3C2)S(C)(=O)=O)c1 | 63.4% (active) |
| CCCCCC(=O)NC(=S)NNC(=O)c1ccc([N+](=O)[O-])cc1 | 113% (active) |
| Cc1ccc(Cl)cc1N1CCN(C(=O)c2cccc3c(=O)c(C)c(-c4ccccc4)oc23)CC1 | 113% (active) |
| CCc1ccccc1S(=O)(=O)Cc1ccc(C(=O)NCCc2ccccc2)o1 | 78.3% (active) |
| NC(=O)C1=C[C@H](c2csc3ccccc23)C[C@H](OCc2ccc(CO)cc2)O1 | 58.4% (active) |
| OC(CNCCc1ccc(Cl)cc1Cl)COc1ccccc1 (centres undefined) | 87.4% (active) |
| O=C(CSc1nc(-c2ccco2)cc(C(F)(F)F)n1)NCc1cccs1 | -0.49% (inactive) |
| COCCCn1c(Cc2csc(Nc3cccc(Cl)c3)n2)nnc1SCC(=O)OC1CCCCC1 | -1.89% (inactive) |
| CC(=O)Oc1ccc(Cn2c(C)c(C(=O)NCc3ccc(C#N)cc3)sc2=O)cc1 | 113% (active) |
| COc1ccc(NC(=O)C(=O)NCC(c2ccco2)N2CCc3ccccc3C2)cc1 (centres undefined) | 40.5% (active) |
| CCCc1cc(C(=O)Nc2ccc(C(=O)OC)cc2)cs1 | 1.29% (inactive) |
| NC(Cc1ccccc1)c1csc(Nc2cc(Oc3ccccc3)ncn2)n1 (centres undefined) | 87% (active) |
| S=C(NCCc1ccccc1)N1CCn2cccc2C1c1ccncc1 (centres undefined) | 95% (active) |
| Cc1ccccc1-c1nc(CS(=O)(=O)CC(=O)N2CCc3ccccc3C2)c(C)o1 | 68.7% (active) |
| CCCCOc1ccc(CSC(=N)N)cc1[N+](=O)[O-] | 48% (active) |
| CN(C)CCCN(C(=O)c1ccc(S(=O)(=O)N2CCCCCC2)cc1)c1nc2ccc(Br)cc2s1 | 44% (active) |
| COc1ccc(OC)c(C(c2nnnn2C(C)(C)C)N2CCc3ccccc3C2)c1 (centres undefined) | 66.7% (active) |
| Cc1cc2nc3c(=O)[nH]c(=O)nc-3n(C[C@H](O)[C@H](O)[C@H](O)CO)c2cc1C | 121% (active) |
| CCOc1ccc(Br)cc1CSC(=N)N | 73.8% (active) |
| O=C(Nc1cccc(NC(=O)c2ccc(Br)cc2)c1)c1ccccc1 | 5.69% (inactive) |
| COc1ccc(Cl)cc1C(=O)NNC(=S)NC(=O)/C=C/c1ccco1 | 108% (active) |
| CCOC(=O)Cc1csc(NC(=O)Nc2ccccc2)n1 | 60.1% (active) |
| O=Cc1c(NCCc2cccc(F)c2)c2ccccc2[nH]c1=O | 78.3% (active) |

| Compound | activation |
| --- | --- |
| O=C(NCCc1ccccc1)C(=O)NCC1OCCN1S(=O)(=O)c1cccs1 (centres undefined) | 70.4% (active) |
| c1ccc2c(c1)OCC(CNc1ncnc3nc[nH]c13)O2 (centres undefined) | 210% (active) |
| O=C(NNC(=S)NC(=O)c1cn(-c2ccccc2)nc1-c1ccccc1)c1ccncc1 | 103% (active) |
| CSc1nc(N)c(C#N)c(-c2ccccc2Cl)c1C#N | 58.5% (active) |
| CC(=O)Nc1ccccc1Sc1ccc2c3c(cccc13)C(=O)N(c1ccc(C)cc1)C2=O | -2.82% (inactive) |
| COc1ccc(C(=O)NNC(=S)NC(=O)c2ccccc2)cc1 | 127% (active) |
| C[C@H](NC(=O)c1ccccc1)C(=O)OCC(=O)c1c[nH]c2ccccc12 | 79.6% (active) |
| c1ccc(-c2csc(N3CCc4ccccc4C3)n2)cc1 | 81.8% (active) |
| Cc1c(CNCCc2ccccc2)c(C(=O)O)c(C)n1-c1ccccc1 | 88.8% (active) |
| NC[C@H](Cc1ccccc1)NCCc1cc(C(F)(F)F)cc(C(F)(F)F)c1 | 55.9% (active) |
| CCc1ccc(-c2nn(-c3ccccc3)cc2CSC(=N)N)cc1 | 58.1% (active) |
| NC(c1ccccc1)c1csc(NC(=O)Nc2cccc(C(F)(F)F)c2)n1 (centres undefined) | 61.4% (active) |
| O=C(Cc1ccc(Cl)cc1)NC(=S)Nc1ccccc1O | 134% (active) |
| O=C1C=C(c2ccc(Cl)cc2)C(=O)N1Nc1ccccc1 | 58.5% (active) |
| CC(NC(=O)c1cc(-c2ccccc2)on1)c1ccccc1 (centres undefined) | 66.5% (active) |
| COc1ccc(C(=O)NC(=S)NNC(=O)c2c(-c3ccccc3)noc2C)cc1 | 93% (active) |
| CCC(c1nnnn1Cc1ccco1)N(CCc1ccccc1)Cc1cc2ccc(OC)cc2[nH]c1=O (centres undefined) | 30.9% (inactive) |
| CCCc1ccc(OCC(=O)NNC(=S)NC(=O)c2ccco2)cc1 | 93.8% (active) |
| O=C(COC(=O)Cc1ccccc1F)NCCc1ccccc1 | 73% (active) |
| Fc1ccc(NC(=S)N2CCc3[nH]c4ccccc4c3C2)cc1 | 32.8% (inactive) |
| Nc1c(C(=O)c2cccs2)sc2nsc(SCCN3CCCCC3)c12 | 85% (active) |
| O=C(Nc1ccc(F)cc1)Nc1nnc([C@H]2C[C@H](O)[C@@H](CO)O2)s1 | 52.9% (active) |
| O=C(Nc1ccc(Cl)cc1)N1CCc2[nH]c3ccccc3c2C1 | 21.7% (inactive) |

| Compound | activation |
| --- | --- |
| CCCSc1nc2c(c(=O)n(C)c(=O)n2C)n1Cc1ccc(C)cc1 | 61% (active) |
| O=C(O)C1C2C=CC(O2)C1C(=O)NCCc1cccc(Cl)c1 (centres undefined) | 101% (active) |
| CCCCCc1c(-c2cccc(Br)c2)ncn1CCc1ccccc1OC | 37.5% (active) |
| COc1cc(OC)cc(C(=O)N[C@H](C(=O)OCC(=O)NC(C)c2ccccc2)C(C)C)c1 (some centres undefined) | 41.1% (active) |
| CCc1c(-c2ccccc2OC)ncn1CCc1ccccc1OC | 82.6% (active) |
| CCCCCCCCCCOC(=O)Cn1c(COc2ccc(C)cc2)[n+](C)c2ccccc21 | 109% (active) |
| CCCCCc1c(Cc2ccccc2)ncn1CCc1ccccc1OC | 84.3% (active) |
| O=C(/C=C/[C@H]1O[C@@H](n2cnc3c(NC(=O)c4ccccc4)ncnc32)[C@H](O)[C@@H]1O)NCc1ccccc1 | 0.79% (inactive) |
| CCCCc1c(-c2ccc(Br)cc2)ncn1CCc1ccccc1OC | 68.2% (active) |
| c1ccc(C2CNCc3c2ccc2ccccc32)cc1 (centres undefined) | 88.2% (active) |
| Cn1c(=O)c(=O)n(C)c2cc(S(=O)(=O)NCCc3ccccc3)ccc21 | 98.3% (active) |
| Cc1cccc(NC(=O)C(C)N2C(=O)C3C4CC(C(Br)C4Br)C3C2=O)c1 (centres undefined) | 33.9% (inactive) |
| Cc1cc(C)c2cc(C#N)c(N3CCNCC3)nc2c1 | 90.6% (active) |
| CCCCC(=O)NNC(=S)NC(=O)C(c1ccccc1)c1ccccc1 | 152% (active) |
| CCCCCc1c(-c2ccc(OC)c(OC)c2)ncn1CCc1ccccc1OC | 98.3% (active) |
| Nc1c(NCCc2ccccc2)c2ccccc2oc1=O | 70.5% (active) |
| S=C(NCCCc1cnc[nH]1)NCCCN(Cc1ccc(Cl)c(Cl)c1)c1ccc(Br)cn1 | 58% (active) |
| c1ccc2c(c1)C(=NC1CCCCC1)NC2=NC1CCCCC1 | 90.4% (active) |
| Nc1nonc1-n1nnc(C(=O)N/N=C/c2ccc(Cl)cc2)c1-c1ccc2c(c1)OCO2 | 142% (active) |
| CCN(CC)c1ccc2oc(=O)c(C)nc2c1 | 34.1% (inactive) |
| COc1ccc(C(=O)NC(=S)NNC(=O)CCc2ccccc2)cc1 | 115% (active) |
| O=C(N[C@H](C(=O)N1CCC[C@H]1C(=O)NCCc1ccccc1Cl)c1ccccc1)c1ccccc1 | 83.6% (active) |

Reference: PubChem BioAssay AID651783 (The Scripps Research Institute Molecular Screening Center, 2012)
